Measurements pooled from the literature.
Protocols differ between the studies behind these lines.
Target: RAC-beta serine/threonine-protein kinase (AKT2, Homo sapiens, UniProt P31751)

Structure (SMILES) | test | setting | remaining binding [%]
CCN1CCN(Cc2ccc(C(=O)Nc3ccc(C)c(Oc4ccc5c(c4)CC(=O)N5)c3)cc2C(F)(F)F)CC1 | binding, competition with immobilised ligand | 1 µM | 100
C[C@@H](c1ccc(-n2cnc3c(N)ncnc32)cc1)N1CCc2nn(C)c(Cc3ccccc3)c2C1=O | binding, competition with immobilised ligand | 0.1 µM | 99
CN(C)CC#Cc1ccc(OCCCc2sc(N3CCc4cccc(C(=O)Nc5nc6ccccc6s5)c4C3)nc2C(=O)O)c(F)c1 | cell-free assay, competition with immobilised ligand | 1 µM | 100
O=C(NCCCN1CCOCC1)c1ccc(Nc2ncc(Cl)c(-c3ccc(Cl)s3)n2)cc1 | binding, competition with immobilised ligand | 1 µM | 100
Cc1c(NC(=O)c2cc(C(N)=O)nc3cc(F)ccc23)c(C(F)(F)F)nn1Cc1ccc(C#N)cc1 | cell-free assay, competition with immobilised ligand | 1 µM | 98
CN(C)c1nccc(-c2cnc3ncccn23)n1 | binding | 1 µM | 88
CCC(=O)N[C@@H]1CC[C@H](C(=O)N(C)c2ccc(-c3nc4ccccc4o3)cc2)C1 | cell-free assay, competition with immobilised ligand | 1 µM | 72
N[C@H]1CCN(c2nccc(-c3cnn4ncccc34)n2)C1 | binding | 1 µM | 100
Cc1c[nH]c2nccc(Oc3c(F)cc(Nc4cc(Cl)nc(N)n4)cc3F)c12 | cell-free assay, competition with immobilised ligand | 0.1 µM | 98
N#Cc1ccccc1CSc1nnc2c(n1)[nH]c1ccccc12 | binding, competition with immobilised ligand | 10 µM | 93
C[C@@H]1CCN(c2nccc(-c3cnn4ncccc34)n2)C1 | binding | 1 µM | 93
Cc1cnc(Nc2ccc(C(=O)N3CCC(N4CCCC4)CC3)cc2)nc1-c1cc2ccccc2s1 | binding, competition with immobilised ligand | 1 µM | 83
COc1cnc(Nc2cccc(S(N)(=O)=O)c2)nc1N1CCN(c2ccccc2)CC1 | binding, competition with immobilised ligand | 1 µM | 94
C[C@@H]1CN(c2ccc3ncc(-c4ccc5[nH]nc(C6CC6)c5c4)n3n2)C[C@H](C)O1 | binding, competition with immobilised ligand | 50 nM | 100
CCS(=O)(=O)c1cc2cc(C[C@@](O)(CC(C)(C)c3ccc(F)cc3C(N)=O)C(F)(F)F)[nH]c2cn1 | cell-free assay, competition with immobilised ligand | 1 µM | 93
CN(C)c1ncc(F)c(-c2cnn3ncccc23)n1 | binding | 1 µM | 100
O=C(O)[C@@H]1[C@@H](Cn2nnc3ccccc3c2=O)CC[C@H]1C(=O)c1ccc(OCCC2CCOCC2)cc1 | cell-free assay, competition with immobilised ligand | 1 µM | 100
Nc1ncc2c(n1)-c1c([nH]c3ccc(C#CC4CC4)cc13)CCCC2 | binding, competition with immobilised ligand | 1 µM | 100
Cc1cnn2ncc(-c3ccnc(N(C)C)n3)c2c1 | binding | 1 µM | 100
O=C(NCC1CCOCC1)c1n[nH]cc1NC(=O)c1c(F)cccc1F | binding, competition with immobilised ligand | 1 µM | 100
CC(C)(C)c1ccc(-c2nc(CBr)nn2-c2cccc(O)c2)cc1 | cell-free assay, competition with immobilised ligand | 10 µM | 70
O=C(c1ccc(Nc2ncc(Cl)c(-c3cc4ccccc4s3)n2)cc1)N1CCC(N2CCCC2)CC1 | binding, competition with immobilised ligand | 1 µM | 88
CCCOc1ccc([C@H]2[C@H](C(=O)O)[C@@H](c3ccc4c(c3)OCO4)CN2CC(=O)Nc2c(CC)cccc2CC)cc1 | cell-free assay, competition with immobilised ligand | 1 µM | 100
CN(CCCC(F)(F)F)c1nccc(-c2cnn3ncccc23)n1 | binding | 1 µM | 75
